Laboratory results taken from ChEMBL document CHEMBL1143123, “Novel analogs of D-e-MAPP and B13. Part 2: signature effects on bioactive sphingolipids” (2008).
Active and inactive are the calls of the source. No cut-off for these calls is given here.

Key:
MCF7 [1] = assay: Increase in endogenous C24-ceramide level in human MCF7 cells at 10 uM within 30 mins; format: functional, cell-based
Procedure, shortened: (§1)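 MCF7 cells grown in RPMI 1640 with 10% FCS at 37 °C in 5% CO2. Seeded near 50% density and treated 24 h later with compound in ethanol (0.1% final); controls got ethanol alone. Cells washed in cold PBS and extracted. Cer species, Sph and S1P measured by HPLC-MS/MS (C8 column, positive-ion MRM) against internal standards and calibration curves. Results given as pmol/nmol phospholipid phosphate, relative to ethanol controls.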

MCF7 [2] = assay: Decrease in endogenous sphingosine level in human MCF7 cells at 10 uM upto 2.5 hrs; format: functional, cell-based
Procedure, shortened: (§2)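 MCF7 cells grown in RPMI 1640 with 10% FCS at 37 °C, 5% CO2. Seeded at ~50% density (1×10^6 cells), treated 24 h later with compounds in ethanol (0.1% final); controls got ethanol only. Cells washed in cold PBS and lipids extracted. Cer species and Sph quantified by HPLC-MS/MS (MRM, positive ion) against internal standards and calibration curves. Values given as pmol/nmol phospholipid and compared with ethanol controls.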

MCF7 [3] = assay: Decrease in endogenous C24-ceramide level in human MCF7 cells at 10 uM after 18 hrs; format: functional, cell-based; procedure, shortened: as §2
MCF7 [4] = assay: Increase in endogenous C16-ceramide level in human MCF7 cells at 10 uM within 30 mins; format: functional, cell-based; procedure, shortened: as §2
MCF7 [5] = assay: Decrease in endogenous sphingosine level in human MCF7 cells at 50 uM after 24 hrs; format: functional; parameters: scale not given: the % may be the effect or the level left; procedure, shortened: as §2
MCF7 [6] = assay: Increase in endogenous ceramide level in human MCF7 cells at 50 uM after 24 hrs; format: functional; procedure, shortened: as §1
MCF7 [7] = assay: Growth inhibition of human MCF7 cells after 48 hrs; format: functional, cell-based
MCF7 [8] = assay: Increase in endogenous C24-ceramide level in human MCF7 cells at 10 uM upto 2.5 hrs; format: functional, cell-based; procedure, shortened: as §2
MCF7 [9] = assay: Decrease in endogenous sphingosine level in human MCF7 cells at 20 uM after 24 hrs; format: functional, cell-based; procedure, shortened: as §2
MCF7 [10] = assay: Increase in endogenous C24:1-ceramide level in human MCF7 cells at 10 uM within 30 mins; format: functional, cell-based; procedure, shortened: as §1
MCF7 [11] = assay: Decrease in endogenous C24:1-ceramide level in human MCF7 cells upto 20 uM after 24 hrs; format: functional; parameters: scale not given: the % may be the effect or the level left; procedure, shortened: as §2
MCF7 [12] = assay: Increase in endogenous C24:1-ceramide level in human MCF7 cells at >30 uM after 24 hrs; format: functional, cell-based; procedure, shortened: as §1
MCF7 [13] = assay: Increase in endogenous sphingosine level in human MCF7 cells at 10 uM within 30 mins; format: functional; procedure, shortened: as §1
MCF7 [14] = assay: Decrease in endogenous sphingosine level in human MCF7 cells at 5 uM after 24 hrs; parameters: scale not given: the % may be the effect or the level left
MCF7 [15] = assay: Decrease in endogenous C24:1-ceramide level in human MCF7 cells at 10 uM upto 2.5 hrs; format: functional, cell-based; procedure, shortened: as §2
MCF7 [16] = assay: Decrease in endogenous C24-ceramide level in human MCF7 cells upto 20 uM after 24 hrs; format: functional; parameters: scale not given: the % may be the effect or the level left; procedure, shortened: as §2
MCF7 [17] = assay: Decrease in endogenous C16-ceramide level in human MCF7 cells at 10 uM after 18 hrs; format: functional, cell-based; procedure, shortened: as §2
MCF7 [18] = assay: Increase in endogenous C16-ceramide level in human MCF7 cells at >25 uM after 24 hrs; format: functional, cell-based; procedure, shortened: as §2
MCF7 [19] = assay: Decrease in endogenous ceramide level in human MCF7 cells at 10 uM after 24 hrs; format: functional; parameters: scale not given: the % may be the effect or the level left; procedure, shortened: as §2
MCF7 [20] = assay: Increase in endogenous ceramide level in human MCF7 cells at more than 5 uM after 24 hrs; format: functional, cell-based; procedure, shortened: as §1
MCF7 [21] = assay: Increase in endogenous C24-ceramide level in human MCF7 cells at 50 uM after 24 hrs; format: functional; procedure, shortened: as §1
MCF7 [22] = assay: Decrease in endogenous C24-ceramide level in human MCF7 cells at 10 uM after 24 hrs; format: functional; parameters: scale not given: the % may be the effect or the level left; procedure, shortened: as §2
MCF7 [23] = assay: Increase in endogenous C18-ceramide level in human MCF7 cells at 10 uM after 2.5 hrs; format: functional; procedure, shortened: as §2
MCF7 [24] = assay: Decrease in endogenous C24:1-ceramide level in human MCF7 cells at 10 uM; parameters: scale not given: the % may be the effect or the level left
MCF7 [25] = assay: Increase in endogenous C14-ceramide level in human MCF7 cells at 10 uM after 2.5 hrs; format: functional; procedure, shortened: as §2
MCF7 [26] = assay: Increase in endogenous C16-ceramide level in human MCF7 cells at 10 uM after 1 to 2.5 hrs; format: functional; procedure, shortened: as §2
MCF7 [27] = assay: Increase in endogenous C16-ceramide level in human MCF7 cells at 50 uM after 24 hrs; format: functional; procedure, shortened: as §2
MCF7 [28] = assay: Increase in endogenous C24:1-ceramide level in human MCF7 cells at 50 uM after 24 hrs; format: functional; procedure, shortened: as §1
MCF7 [29] = assay: Decrease in endogenous C24:1-ceramide level in human MCF7 cells at 10 uM after 24 hrs; format: functional; procedure, shortened: as §2
MCF7 [30] = assay: Decrease in endogenous sphingosine level in human MCF7 cells at 10 uM upto 24 hrs; format: functional, cell-based; procedure, shortened: as §2
MCF7 [31] = assay: Decrease in endogenous sphingosine level in human MCF7 cells at 1 uM after 24 hrs; format: functional; procedure, shortened: as §2
MCF7 [32] = assay: Increase in endogenous C16-ceramide level in human MCF7 cells at 10 uM after 24 hrs; format: functional, cell-based; procedure, shortened: as §2
MCF7 [33] = assay: Inhibition of acid ceramidase in human MCF7 cells assessed as enzyme degradation at 10 uM after 5 hrs; format: cell-based
MCF7 [34] = assay: Increase in endogenous C14-ceramide level in human MCF7 cells at 10 uM after 24 hrs; format: functional; procedure, shortened: as §2
MCF7 [35] = assay: (§3) Increase in endogenous C14-ceramide level in human MCF7 cells at 10 uM upto 24 hrs; format: functional, cell-based; procedure, shortened: as §2
MCF7 [36] = assay: Increase in endogenous C24:1-ceramide level in human MCF7 cells at 10 uM upto 0.5 hrs; format: functional, cell-based; procedure, shortened: as §1
MCF7 [37] = assay: Increase in endogenous C24:1-ceramide level in human MCF7 cells after 24 hrs; format: functional; procedure, shortened: as §1
MCF7 [38] = assay: Increase in endogenous C16-ceramide level in human MCF7 cells at 10 uM upto 0.5 hrs; format: functional, cell-based; procedure, shortened: as §2
MCF7 [39] = assay: Increase in endogenous sphingosine level in human MCF7 cells after 24 hrs; format: functional; procedure, shortened: as §1
MCF7 [40] = assay: Increase in endogenous C24-ceramide level in human MCF7 cells upto 24 hrs; format: functional; procedure, shortened: as §1
MCF7 [41] = assay: Increase in endogenous sphingosine-1-phosphate level in human MCF7 cells after 5 to 10 hrs; format: functional, cell-based; procedure, shortened: as §1
MCF7 [42] = assay: Increase in endogenous C16-ceramide level in human MCF7 cells after 24 hrs; format: functional; procedure, shortened: as §2
MCF7 [43] = assay: Increase in endogenous C24:1-ceramide level in human MCF7 cells upto 24 hrs; format: functional; procedure, shortened: as §1
MCF7 [44] = assay: Increase in endogenous C16-ceramide level in human MCF7 cells upto 24 hrs; format: functional; procedure, shortened: as §2
MCF7 [45] = assay: Decrease in endogenous sphingosine level in human MCF7 cells at 10 uM upto 0.5 hrs; format: functional, cell-based; procedure, shortened: as §2
MCF7 [46] = assay: Increase in endogenous C24-ceramide level in human MCF7 cells at 10 uM upto 0.5 hrs; format: functional, cell-based; procedure, shortened: as §2
MCF7 [47] = assay: Increase in endogenous C24-ceramide level in human MCF7 cells after 24 hrs; format: functional; procedure, shortened: as §2
MCF7 [48] = assay: as §3; format: functional; procedure, shortened: as §2
MCF7 [49] = assay: Increase in endogenous C14-ceramide level in human MCF7 cells after 24 hrs; format: functional; procedure, shortened: as §2
MCF7 [50] = assay: Decrease in endogenous sphingosine level in human MCF7 cells upto 50 uM after 24 hrs; format: functional, cell-based; procedure, shortened: as §2
MCF7 [51] = assay: Increase in endogenous C24:1-ceramide level in human MCF7 cells upto 5 uM after 24 hrs; format: functional, cell-based; procedure, shortened: as §1
MCF7 [52] = assay: Decrease in endogenous sphingosine level in human MCF7 cells upto 5 uM after 24 hrs; format: functional, cell-based; procedure, shortened: as §2
MCF7 [53] = assay: Decrease in endogenous C16-ceramide level in human MCF7 cells upto 5 uM after 24 hrs; format: functional, cell-based; procedure, shortened: as §2
MCF7 [54] = assay: Decrease in endogenous sphingosine level in human MCF7 cells at >2.5 uM after 24 hrs; format: functional, cell-based; procedure, shortened: as §2
MCF7 [55] = assay: Decrease in endogenous C16-ceramide level in human MCF7 cells at 10 uM after 24 hrs; format: functional; parameters: scale not given: the % may be the effect or the level left; procedure, shortened: as §2
MCF7 [56] = assay: Decrease in endogenous C24-ceramide level in human MCF7 cells upto 5 uM after 24 hrs; format: functional, cell-based; procedure, shortened: as §2
MCF7 [57] = assay: Increase in endogenous ceramide level in human MCF7 cells at >25 uM after 24 hrs; format: functional, cell-based; procedure, shortened: as §1

## CCCCCCCCCCCCNC(=O)N[C@H](CO)[C@H](O)c1ccc([N+](=O)[O-])cc1
MCF7 [1]
  Activity: Active
MCF7 [2]
  Activity: Active
MCF7 [3]
  Activity: Active
MCF7 [4]
  Activity: Active
MCF7 [5]
  Activity: 45%
MCF7 [6]
  Activity: 170%
MCF7 [7]
  Activity: Active
MCF7 [8]
  Activity: Active
MCF7 [9]
  Activity: Active
MCF7 [10]
  Activity: Active
MCF7 [11]
  Activity: 80%
MCF7 [12]
  Activity: Active
MCF7 [13]
  Activity: Active
MCF7 [14]
  Activity: 80%
MCF7 [15]
  Activity: Active
MCF7 [16]
  Activity: 80%
MCF7 [17]
  Activity: Active
MCF7 [18]
  Activity: Active
MCF7 [19]
  Activity: 90%

## CCCCCCCCCCCCCC(=O)N[C@H](CO)[C@H](O)c1ccc([N+](=O)[O-])cc1
MCF7 [20]
  Activity: Active
MCF7 [5]
  Activity: 50%
MCF7 [21]
  Activity: 220%
MCF7 [6]
  Activity: 300%
MCF7 [7]
  Activity: Active
MCF7 [22]
  Activity: 80%
MCF7 [23]
  Activity: Active
MCF7 [24]
  Activity: 80%
MCF7 [25]
  Activity: 120%
MCF7 [26]
  Activity: 120%
MCF7 [27]
  Activity: 340%
MCF7 [28]
  Activity: 380%

## CCCCCCCCCCCCCCN[C@H](CO)[C@H](O)c1ccc([N+](=O)[O-])cc1.Cl
MCF7 [29]
  Activity: Active
MCF7 [30]
  Activity: Active
MCF7 [22]
  Activity: Active
MCF7 [31]
  Activity: Active
MCF7 [32]
  Activity: Active
MCF7 [33]
  Activity: Active
MCF7 [34]
  Activity: 850%
MCF7 [35]
  Activity: Active

## O=C(CCCCCCCCCCCCCCC[n+]1ccccc1)N[C@H](CO)[C@H](O)c1ccc([N+](=O)[O-])cc1.[Br-]
MCF7 [36]
  Activity: Active
MCF7 [37]
  Activity: 270%
MCF7 [38]
  Activity: Active
MCF7 [39]
  Activity: 350%
MCF7 [40]
  Activity: 130%
MCF7 [41]
  Activity: Active
MCF7 [42]
  Activity: 800%
MCF7 [43]
  Activity: 260%
MCF7 [44]
  Activity: 820%
MCF7 [45]
  Activity: Active
MCF7 [46]
  Activity: Active
MCF7 [47]
  Activity: 140%
MCF7 [48]
  Activity: 760%
MCF7 [49]
  Activity: 800%

## CCCCCCCCCCCCCC(=O)N[C@H](C)[C@@H](O)c1ccccc1
MCF7 [50]
  Activity: Active
MCF7 [51]
  Activity: Active
MCF7 [52]
  Activity: Active
MCF7 [53]
  Activity: Active
MCF7 [54]
  Activity: Active
MCF7 [22]
  Activity: 30%
MCF7 [55]
  Activity: 30%
MCF7 [56]
  Activity: Active
MCF7 [24]
  Activity: 30%
MCF7 [57]
  Activity: Active
